Converted amounts (≈) assume the structure as drawn. The source made the active and inactive calls. No cut-off for these calls is given here.

Data set [1] deals with Pseudomonas luteola. As to the kind of experiment: Antimicrobial activity against Pseudomonas luteola LAM expressing blaLUT-1 by Etest method. Type of data set: functional.
For data set [2], the system named is Pseudomonas luteola. As to the kind of experiment: Antimicrobial activity against Pseudomonas luteola expressing blaLUT-2 to blaLUT-6 by Etest method. The class given is functional.
Data set [3] relates to Escherichia coli. Nature of the data set: Antimicrobial activity against Escherichia coli DH10B transfected with pBK-L3 expressing blaLUT-1 by Etest method. Type of data set: functional. To be noted: K-12 DH10B.
For data set [4], the system named is Escherichia coli. As to the kind of experiment: Antimicrobial activity against Escherichia coli DH10B by Etest method. The class given is functional. The settings on record: K-12 DH10B.
The subject of data set [5] is Pseudomonas luteola. Nature of the data set: Antimicrobial activity against Pseudomonas luteola LAM expressing blaLUT-1 by Etest method in presence of 4 ug/ml clavulanic acid. The class given is functional.
In data set [6] the test system is Pseudomonas luteola. Nature of the data set: Antimicrobial activity against Pseudomonas luteola expressing blaLUT-2 to blaLUT-6 by Etest method in presence of 4 ug/ml clavulanic acid. Type of data set: functional.
Data set [7] deals with Escherichia coli. Nature of the data set: Antimicrobial activity against Escherichia coli DH10B by Etest method in presence of 4 ug/ml clavulanic acid. The class given is functional. The settings on record: K-12 DH10B.
The subject of data set [8] is Escherichia coli. Nature of the data set: microbe, parasite or virus in culture. To be noted: K-12 DH10B.
The test system of data set [9] is Pseudomonas luteola. As to the kind of experiment: Antimicrobial activity against Pseudomonas luteola by Etest method. Type of data set: functional.
For data set [10], the system named is Pseudomonas luteola. Nature of the data set: Antimicrobial activity against Pseudomonas luteola by disk diffusion method. Type of data set: functional. The method in brief: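 Disk diffusion panel of 32 antimicrobial drugs tested on P. luteola clinical isolates and the type strain. Isolates were identified by API-20 NE and by sequencing of PCR-amplified rrs and rpoB.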

In data set [11] the test system is Pseudomonas luteola. As to the kind of experiment: Antimicrobial activity against Pseudomonas luteola LAM expressing blaLUT-1 by Etest method in presence of 4 ug/ml Tazobactam. Type of data set: functional.
Data set [12] relates to Pseudomonas luteola. As to the kind of experiment: Antimicrobial activity against Pseudomonas luteola expressing blaLUT-2 to blaLUT-6 by Etest method in presence of 4 ug/ml Tazobactam. Type of data set: functional.
Data set [13] deals with Escherichia coli. As to the kind of experiment: Antimicrobial activity against Escherichia coli DH10B transfected with pBK-L3 expressing blaLUT-1 by Etest method in presence of 4 ug/ml Tazobactam. The class given is functional. To be noted: K-12 DH10B.
Data set [14] concerns Escherichia coli. Nature of the data set: Antimicrobial activity against Escherichia coli DH10B by Etest method in presence of 4 ug/ml Tazobactam. The class given is functional. The settings on record: K-12 DH10B.
Data set [15] relates to Pseudomonas luteola. As to the kind of experiment: Antimicrobial activity against Pseudomonas luteola LAM expressing blaLUT-1 by Etest method in presence of 2 ug/ml clavulanic acid. The class given is functional.
The test system of data set [16] is Pseudomonas luteola. As to the kind of experiment: Antimicrobial activity against Pseudomonas luteola expressing blaLUT-2 to blaLUT-6 by Etest method in presence of 2 ug/ml clavulanic acid. The class given is functional.
Data set [17] concerns Escherichia coli. As to the kind of experiment: Antimicrobial activity against Escherichia coli DH10B transfected with pBK-L3 expressing blaLUT-1 by Etest method in presence of 2 ug/ml clavulanic acid. To be noted: K-12 DH10B. The class given is functional.
Data set [18] concerns Escherichia coli. As to the kind of experiment: Antimicrobial activity against Escherichia coli DH10B by Etest method in presence of 2 ug/ml clavulanic acid. The class given is functional. The settings on record: K-12 DH10B.
Substrate in data set [19]: CC(=O)OCC1=C(C(=O)O)N2C(=O)[C@@H](NC(=O)Cc3cccs3)[C@H]2SC1
Nature of the data set: (§1) Activity of Pseudomonas luteola LAM Beta-lactamase LUT-1. In outline: (§2)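 LUT-1 was purified from E. coli DH5α(pBK-L3) grown for 18 h at 37°C in 2× yeast-tryptone broth with kanamycin 20 μg/ml and amoxicillin 32 μg/ml. Purification used Q Sepharose ion exchange, then Superose 12 gel filtration, with purity checked by SDS-PAGE. Km and kcat were determined by a computerized microacidimetric method, each three times, with coefficients of variation not exceeding 15%.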

Substrate in data set [20]: CC(C)(O/N=C(\C(=O)N[C@@H]1C(=O)N2C(C(=O)[O-])=C(C[n+]3ccccc3)CS[C@H]12)c1csc(N)n1)C(=O)O
The description is as §1. The method in brief: as §2

Substrate in data set [21]: CC1(C)S[C@@H]2[C@H](NC(=O)Cc3ccccc3)C(=O)N2[C@H]1C(=O)O
Described as §1. In outline:
as §2

Substrate in data set [22]: CC1(C)S[C@@H]2[C@H](NC(=O)[C@H](C(=O)O)c3ccsc3)C(=O)N2[C@H]1C(=O)O
The description is as §1. The method in brief:
as §2

Substrate in data set [23]: CC1(C)S[C@@H]2[C@H](NC(=O)[C@H](N)c3ccc(O)cc3)C(=O)N2[C@H]1C(=O)O
Described as §1. The method in brief:
as §2

Substrate in data set [24]: CCN1CCN(C(=O)N[C@@H](C(=O)N[C@@H]2C(=O)N3[C@@H]2SC(C)(C)[C@@H]3C(=O)O)c2ccccc2)C(=O)C1=O
Described as §1. The method in brief:
as §2

Substrate in data set [25]: CO/N=C(\C(=O)N[C@@H]1C(=O)N2C(C(=O)O)=C(COC(C)=O)CS[C@H]12)c1csc(N)n1
The description is as §1. The method in brief: as §2

Substrate in data set [26]: CO/N=C(\C(=O)N[C@@H]1C(=O)N2C(C(=O)O)=C(COC(N)=O)CS[C@H]12)c1ccco1
The data set is described as §1. The method in brief:
as §2

Substrate in data set [27]: C[C@H]1[C@H](NC(=O)/C(=N\OC(C)(C)C(=O)O)c2csc(N)n2)C(=O)N1S(=O)(=O)O
Described as §1. The method in brief:
as §2

Substrate in data set [28]: CC(=O)OCC1=C(C(=O)O)N2C(=O)[C@@H](NC(=O)Cc3cccs3)[C@H]2SC1
As to the kind of experiment: (§3) Ratio of kcat/Km for Pseudomonas luteola LAM Beta-lactamase LUT-1. The method in brief: as §2

Substrate in data set [29]: CC(C)(O/N=C(\C(=O)N[C@@H]1C(=O)N2C(C(=O)[O-])=C(C[n+]3ccccc3)CS[C@H]12)c1csc(N)n1)C(=O)O
The description is as §3. In outline:
as §2

Substrate in data set [30]: CC1(C)S[C@@H]2[C@H](NC(=O)Cc3ccccc3)C(=O)N2[C@H]1C(=O)O
The data set is described as §3. In outline:
as §2

Substrate in data set [31]: CC1(C)S[C@@H]2[C@H](NC(=O)[C@H](C(=O)O)c3ccsc3)C(=O)N2[C@H]1C(=O)O
The data set is described as §3. In outline:
as §2

Substrate in data set [32]: CC1(C)S[C@@H]2[C@H](NC(=O)[C@H](N)c3ccc(O)cc3)C(=O)N2[C@H]1C(=O)O
The data set is described as §3. The method in brief:
as §2

Substrate in data set [33]: CCN1CCN(C(=O)N[C@@H](C(=O)N[C@@H]2C(=O)N3[C@@H]2SC(C)(C)[C@@H]3C(=O)O)c2ccccc2)C(=O)C1=O
Described as §3. The method in brief: as §2

Substrate in data set [34]: CO/N=C(\C(=O)N[C@@H]1C(=O)N2C(C(=O)O)=C(COC(C)=O)CS[C@H]12)c1csc(N)n1
The data set is described as §3. In outline: as §2

Substrate in data set [35]: CO/N=C(\C(=O)N[C@@H]1C(=O)N2C(C(=O)O)=C(COC(N)=O)CS[C@H]12)c1ccco1
Described as §3. The method in brief:
as §2

Substrate in data set [36]: C[C@H]1[C@H](NC(=O)/C(=N\OC(C)(C)C(=O)O)c2csc(N)n2)C(=O)N1S(=O)(=O)O
The description is as §3. In outline: as §2

Regarding `CC(C)(O/N=C(\C(=O)N[C@@H]1C(=O)N2C(C(=O)[O-])=C(C[n+]3ccccc3)CS[C@H]12)c1csc(N)n1)C(=O)O` [CEFTAZIDIME], the MIC stood at 0.5 µg/mL (≈ 0.915 µM) in [1]; 0.5 µg/mL (≈ 0.915 µM) in data set [2]; 1 µg/mL (≈ 1.83 µM) in data set [3]; 0.125 µg/mL (≈ 0.229 µM) in data set [4]; 0.25 µg/mL in data set [5]; 0.25 µg/mL in [6]. For the same molecule, the MIC in data set [7] was determined as 0.25 µg/mL; in data set [8] it was 0.5 µg/mL (≈ 0.915 µM).
Take `CC(=O)OCC1=C(C(=O)O)N2C(=O)[C@@H](NC(=O)Cc3cccs3)[C@H]2SC1` [CEPHALOTHIN]: the MIC in data set [1] is 64 µg/mL (≈ 161 µM); in [2] it was 128 µg/mL (≈ 323 µM); in [3], 32 µg/mL (≈ 80.7 µM); in data set [4], 4 µg/mL (≈ 10.1 µM).
The molecule `O=C(O)c1cn(C2CC2)c2cc(N3CCNCC3)c(F)cc2c1=O` [CIPROFLOXACIN] gave an MIC in data set [9] of 0.032 µg/mL (≈ 0.0966 µM).
For the molecule `C[C@@H](O)[C@H]1C(=O)N2C(C(=O)O)=C(SCCNC=N)C[C@H]12` [IMIPENEM ANHYDROUS], the MIC in [1] and in data set [2] was 0.25 µg/mL (≈ 0.835 µM) each time.
For the molecule `CCn1cc(C(=O)O)c(=O)c2ccc(C)nc21` [NALIDIXIC ACID], the outcome in [10] was inactive. Further, the MIC in data set [9] came out at 16 µg/mL (≈ 68.9 µM).
Consider `CCN1CCN(C(=O)N[C@@H](C(=O)N[C@@H]2C(=O)N3[C@@H]2SC(C)(C)[C@@H]3C(=O)O)c2ccccc2)C(=O)C1=O` [PIPERACILLIN], for which the MIC came out at 2 µg/mL (≈ 3.86 µM) in data set [1]; 2 µg/mL (≈ 3.86 µM) in [2]; 8 µg/mL (≈ 15.5 µM) in [3]; 1 µg/mL (≈ 1.93 µM) in data set [4]; 1 µg/mL in data set [11]; 1 µg/mL in [12]. The MIC in data set [13] and in data set [14] was 1 µg/mL throughout.
On to `CC1(C)S[C@@H]2[C@H](NC(=O)[C@H](C(=O)O)c3ccsc3)C(=O)N2[C@H]1C(=O)O` [TICARCILLIN], for which the MIC in data set [1] came out at 8 µg/mL (≈ 20.8 µM); in data set [2] it was 8 µg/mL (≈ 20.8 µM); in data set [3], 256 µg/mL (≈ 666 µM); in data set [4], 2 µg/mL (≈ 5.2 µM); in [15], 4 µg/mL; in [16], 2 µg/mL. Besides, the MIC came out at 16 µg/mL in data set [17] and 2 µg/mL in data set [18].

B1: Beta-lactamase (Pseudomonas luteola), Q670S6 (protein)
chain: MNVILNRRTFLLASAVVSASYSLGTLAGANRDDASFQDRLAKLEQQLNGRLGVCAIDTANGAQLGYRANERFAMNSTFKVMLASAFLARSQDEPGLLEERLTYTRADLVTYSPVTEKHVSTGMTVAELCAAGIQYSDNTAANVLMKKLGGPEAVTAFARSIGDTHFRLDRWETELNSAIPGDPRDTSTPQAMAMSLQRLALGDMLAADKQHQLQAWLKGNTTGGKRIRAGVPAGWQVGDKTGTGDYGSANDVAILWPPRRAPVVLALYSALENQQAEARNDVLADAARIVAEWVTG
Usually Km stands for the substrate concentration at which the rate is half of its maximum. One may read the kcat as the number of substrate molecules converted per active site and unit of time at saturation. The kcat/Km is the turnover number divided by the Michaelis constant. Turning to B1, the Km worked out at 21 µM in data set [19]; 35 µM in [20]; 8 µM in [21]; 14 µM in data set [22]; 20 µM in data set [23]; 7 µM in [24]. Also, the figures for the Km in [25], in data set [26] and in data set [27] were 86 µM, 24 µM and 40 µM, respectively. Further, the turnover number (kcat) in [19] was 543 s⁻¹; in data set [20], 1.3 s⁻¹; in data set [21], 31 s⁻¹; in data set [22], 5 s⁻¹; in [23] it was 21 s⁻¹; in data set [24], 8 s⁻¹. Also, the catalytic constant (kcat) is 452 s⁻¹ in data set [25], 286 s⁻¹ in data set [26] and 1.5 s⁻¹ in data set [27]. The kcat/Km in data set [28] amounted to 2.59e+07 M⁻¹ s⁻¹; in [29] it was 40000 M⁻¹ s⁻¹; in data set [30], 3.87e+06 M⁻¹ s⁻¹; in data set [31], 360000 M⁻¹ s⁻¹; in data set [32], 1.05e+06 M⁻¹ s⁻¹; in data set [33], 1.14e+06 M⁻¹ s⁻¹. Besides, the kcat/Km in data set [34] was found to be 5.25e+06 M⁻¹ s⁻¹; in [35], 1.19e+07 M⁻¹ s⁻¹; in data set [36], 40000 M⁻¹ s⁻¹.

Source of the values: ChEMBL document CHEMBL1212770, “Molecular and biochemical characterization of the natural chromosome-encoded class A beta-lactamase from Pseudomonas luteola” (Antimicrob Agents Chemother, 2010).
